# From ChEMBL document CHEMBL5653631, “A Potent and Selective ULK1 Inhibitor Suppresses Autophagy and Sensitizes Cancer Cells to Nutrient Stress” (iScience, 2018)
# Tests used:
# [1] = molecular target: Serine/threonine-protein kinase MARK1 (Homo sapiens) (UniProt Q9P0L2); test: Inhibition of human recombinant MARK1 at 40 nM related to control ULK1
# [2] = molecular target: Serine/threonine-protein kinase 32A (Homo sapiens) (UniProt Q8WU08); test: Inhibition of human recombinant YANK1 at 40 nM related to control ULK1
# Sequence of Serine/threonine-protein kinase 32A (Homo sapiens) (Q8WU08 whole entry): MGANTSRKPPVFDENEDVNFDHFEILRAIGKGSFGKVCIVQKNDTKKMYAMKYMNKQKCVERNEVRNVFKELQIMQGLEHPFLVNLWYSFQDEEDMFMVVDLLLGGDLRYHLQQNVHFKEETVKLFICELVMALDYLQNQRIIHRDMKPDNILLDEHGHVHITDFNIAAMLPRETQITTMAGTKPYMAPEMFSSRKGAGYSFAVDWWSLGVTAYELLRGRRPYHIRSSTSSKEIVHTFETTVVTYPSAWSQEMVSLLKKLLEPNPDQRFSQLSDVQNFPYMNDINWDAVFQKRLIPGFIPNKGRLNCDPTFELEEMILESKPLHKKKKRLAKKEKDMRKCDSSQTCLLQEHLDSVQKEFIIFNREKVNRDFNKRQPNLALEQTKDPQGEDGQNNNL
# [3] = molecular target: Receptor tyrosine-protein kinase erbB-4 (Homo sapiens) (UniProt Q15303); test: Inhibition of human recombinant ErbB4 at 40 nM in presence of ATP by radiometric assay relative to control
# [4] = molecular target: T1, Discoidin domain-containing receptor 2 (Homo sapiens) (UniProt Q16832); test: Inhibition of human recombinant DDR2 at 500 nM in presence of ATP by radiometric assay relative to control
# T1 sequence (whole entry): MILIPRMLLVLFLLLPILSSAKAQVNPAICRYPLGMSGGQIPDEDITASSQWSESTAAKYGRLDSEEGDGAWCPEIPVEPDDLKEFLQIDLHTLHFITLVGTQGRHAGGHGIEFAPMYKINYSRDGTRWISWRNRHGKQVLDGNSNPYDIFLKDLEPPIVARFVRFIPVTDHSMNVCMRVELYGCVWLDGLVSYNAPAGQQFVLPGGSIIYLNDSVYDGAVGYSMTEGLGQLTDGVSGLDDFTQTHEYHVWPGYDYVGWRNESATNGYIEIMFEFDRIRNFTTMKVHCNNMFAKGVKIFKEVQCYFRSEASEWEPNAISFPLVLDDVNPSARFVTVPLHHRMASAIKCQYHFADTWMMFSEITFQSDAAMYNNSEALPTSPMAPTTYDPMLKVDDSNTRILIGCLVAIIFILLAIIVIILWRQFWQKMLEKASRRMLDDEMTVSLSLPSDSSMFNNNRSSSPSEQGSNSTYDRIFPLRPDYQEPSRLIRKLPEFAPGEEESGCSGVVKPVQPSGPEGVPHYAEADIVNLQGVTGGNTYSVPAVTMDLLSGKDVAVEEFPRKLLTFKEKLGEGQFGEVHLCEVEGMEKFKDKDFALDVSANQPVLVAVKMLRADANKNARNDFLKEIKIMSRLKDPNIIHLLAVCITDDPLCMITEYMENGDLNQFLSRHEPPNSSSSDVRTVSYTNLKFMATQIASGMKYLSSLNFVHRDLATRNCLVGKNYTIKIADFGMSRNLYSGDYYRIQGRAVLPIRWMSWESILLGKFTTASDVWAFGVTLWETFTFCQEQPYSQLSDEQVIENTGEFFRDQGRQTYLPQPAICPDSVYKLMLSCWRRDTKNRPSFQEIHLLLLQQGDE
# [5] = molecular target: T2, cAMP-dependent protein kinase catalytic subunit PRKX (Homo sapiens) (UniProt P51817); test: Inhibition of human recombinant PRKX at 500 nM related to control ULK1
# T2 sequence (whole entry): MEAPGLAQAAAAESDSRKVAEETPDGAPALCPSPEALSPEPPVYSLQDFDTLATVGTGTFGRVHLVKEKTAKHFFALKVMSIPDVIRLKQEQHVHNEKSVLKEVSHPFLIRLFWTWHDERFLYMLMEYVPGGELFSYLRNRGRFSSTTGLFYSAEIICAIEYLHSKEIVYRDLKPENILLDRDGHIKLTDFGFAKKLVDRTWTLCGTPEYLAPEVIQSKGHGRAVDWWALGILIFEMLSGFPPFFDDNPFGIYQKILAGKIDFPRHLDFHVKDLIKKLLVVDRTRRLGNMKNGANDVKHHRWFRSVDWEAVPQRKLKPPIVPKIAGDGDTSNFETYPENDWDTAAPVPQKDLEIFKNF
# [6] = molecular target: Serine-protein kinase ATM (Homo sapiens) (UniProt Q13315); test: Inhibition of human recombinant ATM at 15 nM in presence of ATP by radiometric assay relative to control
# Sequence of Serine-protein kinase ATM (Homo sapiens) (Q13315 whole entry): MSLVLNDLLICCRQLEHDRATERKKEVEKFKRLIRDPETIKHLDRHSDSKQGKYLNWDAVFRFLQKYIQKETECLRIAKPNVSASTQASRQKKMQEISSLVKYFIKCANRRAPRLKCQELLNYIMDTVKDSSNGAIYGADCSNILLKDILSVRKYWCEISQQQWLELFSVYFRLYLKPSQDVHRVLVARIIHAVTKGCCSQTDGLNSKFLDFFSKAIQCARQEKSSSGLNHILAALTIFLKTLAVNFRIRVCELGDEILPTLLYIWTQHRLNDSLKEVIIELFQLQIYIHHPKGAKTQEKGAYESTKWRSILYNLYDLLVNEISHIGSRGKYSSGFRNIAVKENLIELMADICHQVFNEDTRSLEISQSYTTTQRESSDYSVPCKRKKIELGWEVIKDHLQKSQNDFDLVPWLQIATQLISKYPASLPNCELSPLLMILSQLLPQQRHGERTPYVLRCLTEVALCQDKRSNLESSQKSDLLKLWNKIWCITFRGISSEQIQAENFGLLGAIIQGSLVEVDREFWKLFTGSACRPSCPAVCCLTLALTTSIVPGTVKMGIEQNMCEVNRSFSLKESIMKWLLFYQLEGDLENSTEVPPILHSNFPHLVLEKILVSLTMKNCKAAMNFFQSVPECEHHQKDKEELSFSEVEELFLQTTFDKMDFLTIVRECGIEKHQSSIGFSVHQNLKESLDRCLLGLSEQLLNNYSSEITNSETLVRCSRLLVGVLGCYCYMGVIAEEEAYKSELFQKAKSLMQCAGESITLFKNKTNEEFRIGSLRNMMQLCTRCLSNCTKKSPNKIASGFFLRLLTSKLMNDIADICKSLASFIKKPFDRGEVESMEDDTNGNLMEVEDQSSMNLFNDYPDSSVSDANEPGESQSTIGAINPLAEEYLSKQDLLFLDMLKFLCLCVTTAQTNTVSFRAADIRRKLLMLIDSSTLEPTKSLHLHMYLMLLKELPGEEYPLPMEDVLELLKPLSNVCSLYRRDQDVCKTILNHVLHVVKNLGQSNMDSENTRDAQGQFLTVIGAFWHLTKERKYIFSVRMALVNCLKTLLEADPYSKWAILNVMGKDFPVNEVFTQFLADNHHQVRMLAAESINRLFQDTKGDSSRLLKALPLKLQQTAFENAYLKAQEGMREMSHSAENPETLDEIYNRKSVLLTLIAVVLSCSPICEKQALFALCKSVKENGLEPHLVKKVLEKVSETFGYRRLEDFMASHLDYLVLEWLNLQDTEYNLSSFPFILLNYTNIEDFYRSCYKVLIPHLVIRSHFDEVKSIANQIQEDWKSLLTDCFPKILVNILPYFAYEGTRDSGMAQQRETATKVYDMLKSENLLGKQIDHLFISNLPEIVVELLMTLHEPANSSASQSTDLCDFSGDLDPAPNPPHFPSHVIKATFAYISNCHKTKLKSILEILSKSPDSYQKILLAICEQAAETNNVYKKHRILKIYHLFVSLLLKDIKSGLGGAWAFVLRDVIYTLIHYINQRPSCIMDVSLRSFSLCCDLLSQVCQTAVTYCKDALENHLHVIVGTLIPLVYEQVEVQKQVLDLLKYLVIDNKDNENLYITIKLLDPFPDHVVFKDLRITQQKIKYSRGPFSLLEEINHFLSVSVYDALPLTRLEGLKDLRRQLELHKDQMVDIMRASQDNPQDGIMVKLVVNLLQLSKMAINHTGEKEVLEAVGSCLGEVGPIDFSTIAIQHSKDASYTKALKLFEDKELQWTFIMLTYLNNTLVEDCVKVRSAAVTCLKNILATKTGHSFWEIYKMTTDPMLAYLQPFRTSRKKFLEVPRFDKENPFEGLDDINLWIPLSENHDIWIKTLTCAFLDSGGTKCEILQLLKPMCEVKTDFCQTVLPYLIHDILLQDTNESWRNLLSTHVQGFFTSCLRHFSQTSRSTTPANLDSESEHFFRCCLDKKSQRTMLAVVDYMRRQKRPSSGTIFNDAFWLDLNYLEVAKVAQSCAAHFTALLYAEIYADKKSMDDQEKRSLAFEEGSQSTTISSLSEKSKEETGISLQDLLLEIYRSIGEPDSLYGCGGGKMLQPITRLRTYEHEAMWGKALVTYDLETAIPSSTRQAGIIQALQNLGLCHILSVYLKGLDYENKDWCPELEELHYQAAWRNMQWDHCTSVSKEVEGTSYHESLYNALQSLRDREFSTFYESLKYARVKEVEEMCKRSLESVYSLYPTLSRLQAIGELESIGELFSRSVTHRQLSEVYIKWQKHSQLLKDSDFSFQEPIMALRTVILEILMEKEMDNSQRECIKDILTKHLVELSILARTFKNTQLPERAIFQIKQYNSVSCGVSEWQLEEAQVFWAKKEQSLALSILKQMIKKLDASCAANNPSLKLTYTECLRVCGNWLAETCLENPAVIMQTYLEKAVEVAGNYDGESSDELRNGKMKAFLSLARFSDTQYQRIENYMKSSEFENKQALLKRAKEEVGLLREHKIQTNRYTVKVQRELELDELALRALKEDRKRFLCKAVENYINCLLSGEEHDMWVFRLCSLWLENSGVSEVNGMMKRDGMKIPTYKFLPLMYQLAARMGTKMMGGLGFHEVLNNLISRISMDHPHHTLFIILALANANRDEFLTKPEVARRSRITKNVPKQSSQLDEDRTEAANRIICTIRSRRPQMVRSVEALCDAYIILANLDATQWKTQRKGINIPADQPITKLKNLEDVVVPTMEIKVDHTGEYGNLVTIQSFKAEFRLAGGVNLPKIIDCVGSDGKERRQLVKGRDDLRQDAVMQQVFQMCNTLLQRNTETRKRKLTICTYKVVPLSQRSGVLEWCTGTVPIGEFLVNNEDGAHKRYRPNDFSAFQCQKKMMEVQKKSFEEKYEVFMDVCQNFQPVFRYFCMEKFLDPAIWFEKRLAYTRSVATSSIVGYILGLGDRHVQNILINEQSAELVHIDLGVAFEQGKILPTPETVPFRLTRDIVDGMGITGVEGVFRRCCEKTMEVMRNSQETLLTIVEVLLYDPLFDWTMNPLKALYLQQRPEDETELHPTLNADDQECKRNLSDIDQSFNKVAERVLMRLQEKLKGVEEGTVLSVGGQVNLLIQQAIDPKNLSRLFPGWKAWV
# Outline: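 Panel of 327 recombinant human kinases, each assayed in vitro by radiometric activity assay in duplicate at a single inhibitor concentration per compound, chosen with reference to its ULK1 inhibition. Activity remaining was expressed as percent of vehicle control, and percent inhibition was calculated as 100 minus percent activity remaining.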
# [7] = molecular target: Cyclin-dependent kinase 7 (Homo sapiens) (UniProt P50613); test: Inhibition of human recombinant CDK7 at 15 nM related to control ULK1
# Sequence of Cyclin-dependent kinase 7 (Homo sapiens) (P50613 whole entry): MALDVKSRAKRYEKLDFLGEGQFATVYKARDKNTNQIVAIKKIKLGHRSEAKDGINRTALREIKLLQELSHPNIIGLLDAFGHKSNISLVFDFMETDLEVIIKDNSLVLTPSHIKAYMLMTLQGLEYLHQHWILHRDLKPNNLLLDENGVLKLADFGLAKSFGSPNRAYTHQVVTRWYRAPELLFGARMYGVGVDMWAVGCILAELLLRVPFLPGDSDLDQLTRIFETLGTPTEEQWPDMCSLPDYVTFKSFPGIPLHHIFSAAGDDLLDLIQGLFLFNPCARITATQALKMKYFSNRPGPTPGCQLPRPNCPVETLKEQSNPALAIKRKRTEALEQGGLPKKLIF
# [8] = molecular target: T3, Eukaryotic translation initiation factor 2-alpha kinase 3 (Homo sapiens) (UniProt Q9NZJ5); test: Inhibition of human recombinant PEK at 15 nM in presence of ATP by radiometric assay relative to control
# T3 sequence (whole entry): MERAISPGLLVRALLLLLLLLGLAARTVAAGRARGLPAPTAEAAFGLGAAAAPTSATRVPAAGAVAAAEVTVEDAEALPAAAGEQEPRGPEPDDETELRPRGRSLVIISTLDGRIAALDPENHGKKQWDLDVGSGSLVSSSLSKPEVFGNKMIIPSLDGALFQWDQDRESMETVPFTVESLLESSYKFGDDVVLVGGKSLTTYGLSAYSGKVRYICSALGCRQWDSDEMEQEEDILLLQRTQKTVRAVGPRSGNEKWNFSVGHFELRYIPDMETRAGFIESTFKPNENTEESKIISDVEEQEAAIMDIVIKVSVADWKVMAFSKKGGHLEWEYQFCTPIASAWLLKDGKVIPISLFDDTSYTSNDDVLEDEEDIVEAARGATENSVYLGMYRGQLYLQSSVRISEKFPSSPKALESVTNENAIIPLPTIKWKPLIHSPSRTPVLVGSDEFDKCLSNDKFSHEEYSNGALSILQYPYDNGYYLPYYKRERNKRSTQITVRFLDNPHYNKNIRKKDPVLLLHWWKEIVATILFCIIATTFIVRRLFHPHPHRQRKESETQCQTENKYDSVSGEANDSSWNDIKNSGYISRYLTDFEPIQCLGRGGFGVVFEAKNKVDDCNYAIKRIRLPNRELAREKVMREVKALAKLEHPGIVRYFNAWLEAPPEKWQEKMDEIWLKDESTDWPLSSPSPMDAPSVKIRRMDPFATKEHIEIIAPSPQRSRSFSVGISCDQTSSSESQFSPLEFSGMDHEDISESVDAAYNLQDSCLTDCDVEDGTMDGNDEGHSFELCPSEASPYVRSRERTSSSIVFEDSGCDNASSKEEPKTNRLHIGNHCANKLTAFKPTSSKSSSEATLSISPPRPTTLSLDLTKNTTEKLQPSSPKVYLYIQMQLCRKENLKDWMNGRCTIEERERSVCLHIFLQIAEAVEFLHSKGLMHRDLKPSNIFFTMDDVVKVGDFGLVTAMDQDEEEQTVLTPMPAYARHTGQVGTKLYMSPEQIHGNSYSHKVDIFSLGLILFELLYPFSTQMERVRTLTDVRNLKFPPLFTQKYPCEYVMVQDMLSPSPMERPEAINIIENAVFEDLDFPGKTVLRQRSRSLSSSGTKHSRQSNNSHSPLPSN
# [9] = molecular target: Serine/threonine-protein kinase VRK2 (Homo sapiens) (UniProt Q86Y07); test: Inhibition of human recombinant VRK2 at 15 nM related to control ULK1
# Sequence of Serine/threonine-protein kinase VRK2 (Homo sapiens) (Q86Y07 whole entry): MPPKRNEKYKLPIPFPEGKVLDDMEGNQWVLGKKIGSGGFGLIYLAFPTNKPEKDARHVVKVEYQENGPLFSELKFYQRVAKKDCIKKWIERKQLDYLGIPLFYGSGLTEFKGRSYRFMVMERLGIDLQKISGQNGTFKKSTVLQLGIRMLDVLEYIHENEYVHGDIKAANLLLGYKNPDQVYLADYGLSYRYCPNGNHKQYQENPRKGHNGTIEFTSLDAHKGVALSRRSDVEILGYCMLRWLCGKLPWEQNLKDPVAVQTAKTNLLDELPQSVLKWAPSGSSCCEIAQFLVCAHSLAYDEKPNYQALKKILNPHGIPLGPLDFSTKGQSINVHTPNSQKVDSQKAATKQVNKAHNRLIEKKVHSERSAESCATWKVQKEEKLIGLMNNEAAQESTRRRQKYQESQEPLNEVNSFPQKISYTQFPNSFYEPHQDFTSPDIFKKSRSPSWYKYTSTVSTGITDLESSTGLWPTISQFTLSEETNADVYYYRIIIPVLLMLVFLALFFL
# Sequence of Serine/threonine-protein kinase MARK1 (Homo sapiens) (Q9P0L2 whole entry, looked up): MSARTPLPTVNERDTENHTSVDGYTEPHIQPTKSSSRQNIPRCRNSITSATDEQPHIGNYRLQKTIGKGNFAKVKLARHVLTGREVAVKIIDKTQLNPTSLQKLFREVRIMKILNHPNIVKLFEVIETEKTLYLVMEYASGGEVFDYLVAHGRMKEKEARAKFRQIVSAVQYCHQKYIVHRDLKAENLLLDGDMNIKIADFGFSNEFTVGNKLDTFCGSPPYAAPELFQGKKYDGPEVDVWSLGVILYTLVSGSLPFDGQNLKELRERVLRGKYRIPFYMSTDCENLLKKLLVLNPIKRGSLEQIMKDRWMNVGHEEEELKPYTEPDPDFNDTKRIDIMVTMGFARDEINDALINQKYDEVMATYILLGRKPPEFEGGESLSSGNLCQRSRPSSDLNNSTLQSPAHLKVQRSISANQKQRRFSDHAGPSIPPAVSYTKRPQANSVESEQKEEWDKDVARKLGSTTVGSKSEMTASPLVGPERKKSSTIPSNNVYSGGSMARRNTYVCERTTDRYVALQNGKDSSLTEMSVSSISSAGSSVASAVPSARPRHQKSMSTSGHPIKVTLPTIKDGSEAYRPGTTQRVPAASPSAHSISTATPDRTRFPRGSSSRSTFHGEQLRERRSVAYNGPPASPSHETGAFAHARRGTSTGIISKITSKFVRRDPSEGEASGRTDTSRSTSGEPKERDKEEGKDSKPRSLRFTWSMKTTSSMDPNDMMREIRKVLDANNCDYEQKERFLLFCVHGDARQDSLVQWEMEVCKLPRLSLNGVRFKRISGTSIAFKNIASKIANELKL
structure (smiles),measurement,setting,value
O=C(N[C@@H](C1CC1)C(F)(F)F)c1cc(-c2cnn3cc(-c4ccc(F)cc4)cnc23)cs1,fold change (FC),[1],0.4
same,fold change (FC),[2],0.05
same,inhibition,[3],0%
CNC(=O)c1ccccc1Oc1nc(Nc2cc(OC)c(OC)c(OC)c2)ncc1Br,inhibition,[4],0%
same,fold change (FC),[5],0.22
CC(C)[C@H](NC(=O)c1cc(-c2cnn3cc(-c4ccc(OCCN5CCCCC5)cc4)cnc23)cs1)C(F)(F)F,inhibition,[6],6%
same,fold change (FC),[7],0.18
same,inhibition,[8],0%
same,fold change (FC),[9],0
